# Measured values reported in ChEMBL document CHEMBL1155929, “3-(4-(6-Fluoroalkoxy-3,4-dihydroisoquinoline-2(1H)-yl)cyclohexyl)-1H-indole-5-carbonitriles for SERT imaging: chemical synthesis, evaluation in vitro and radiofluorination” (Bioorg Med Chem Lett, 2008).
# Assays:
# [1] = target: T1, Sodium-dependent serotonin transporter (Homo sapiens, UniProt P31645); test: biochemical; format: cell-based, HEK293
# Target sequence in this assay (P31645 whole entry): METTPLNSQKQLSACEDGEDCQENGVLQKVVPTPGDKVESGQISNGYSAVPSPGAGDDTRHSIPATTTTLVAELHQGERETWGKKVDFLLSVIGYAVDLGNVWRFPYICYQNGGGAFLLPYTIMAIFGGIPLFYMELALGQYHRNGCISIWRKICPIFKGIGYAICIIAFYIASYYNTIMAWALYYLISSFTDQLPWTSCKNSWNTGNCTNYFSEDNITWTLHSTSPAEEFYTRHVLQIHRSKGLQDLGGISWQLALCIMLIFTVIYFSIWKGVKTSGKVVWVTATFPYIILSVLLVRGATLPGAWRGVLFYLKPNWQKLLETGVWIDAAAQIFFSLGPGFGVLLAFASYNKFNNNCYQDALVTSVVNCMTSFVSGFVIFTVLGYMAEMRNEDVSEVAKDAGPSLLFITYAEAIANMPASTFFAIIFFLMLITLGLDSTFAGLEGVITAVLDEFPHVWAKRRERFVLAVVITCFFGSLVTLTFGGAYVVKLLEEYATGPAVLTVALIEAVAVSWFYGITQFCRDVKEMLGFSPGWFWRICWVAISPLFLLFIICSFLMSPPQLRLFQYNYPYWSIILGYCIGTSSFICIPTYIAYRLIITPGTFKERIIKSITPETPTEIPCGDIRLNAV
# [2] = target: T1, Sodium-dependent serotonin transporter; test: biochemical; format: cell-based, HEK293; remark: listed apart in the source
# Target sequence in this assay (P31645 whole entry): as above
# [3] = target: T1, Sodium-dependent serotonin transporter; test: Ratio of Ki for displacement of [3H]paroxetine to displacement of [3H]citalopram from human SERT expressed in […] cells; format: cell-based
# Target sequence in this assay (P31645 whole entry, looked up): as the sequence (P31645 whole entry) above
# [4] = target: Sodium-dependent dopamine transporter (Homo sapiens, UniProt Q01959); test: Displacement of [3H]WIN-35428 from human DAT expressed in HEK293 cells; format: cell-based
# Chain of Sodium-dependent dopamine transporter (Q01959 whole entry): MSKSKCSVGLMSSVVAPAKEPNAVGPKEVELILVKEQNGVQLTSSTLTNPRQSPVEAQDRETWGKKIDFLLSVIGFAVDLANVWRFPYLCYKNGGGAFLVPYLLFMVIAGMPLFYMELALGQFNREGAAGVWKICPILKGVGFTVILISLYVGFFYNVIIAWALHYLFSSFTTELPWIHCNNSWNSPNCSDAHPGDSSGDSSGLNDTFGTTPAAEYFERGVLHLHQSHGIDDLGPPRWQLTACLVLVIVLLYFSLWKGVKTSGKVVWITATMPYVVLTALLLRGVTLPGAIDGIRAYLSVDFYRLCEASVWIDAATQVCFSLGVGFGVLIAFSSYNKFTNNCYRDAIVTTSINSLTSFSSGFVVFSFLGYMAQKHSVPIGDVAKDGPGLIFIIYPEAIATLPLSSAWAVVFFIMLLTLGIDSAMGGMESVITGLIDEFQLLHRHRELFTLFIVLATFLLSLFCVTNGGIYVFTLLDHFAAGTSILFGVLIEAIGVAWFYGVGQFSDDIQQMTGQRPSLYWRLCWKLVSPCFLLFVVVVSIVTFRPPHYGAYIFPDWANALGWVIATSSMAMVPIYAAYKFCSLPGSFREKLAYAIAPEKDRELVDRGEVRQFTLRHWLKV
# Procedure, shortened: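 Homogenate of HEK293 cells stably expressing hDAT, in 50 mM Tris-HCl pH 7.4, 100 mM NaCl. Incubated with 0.5 nM [3H]WIN35,428 (KD 24.1 nM) and 6-12 test concentrations on ice for 120 min. Nonspecific binding with 10 µM GBR12909. IC50 from triplicates per experiment; Ki calculated.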
# [5] = target: Sodium-dependent noradrenaline transporter (Homo sapiens, UniProt P23975); test: Displacement of [3H]nisoxetine from human NET expressed in HEK293 cells; format: cell-based
# Chain of Sodium-dependent noradrenaline transporter (P23975 whole entry): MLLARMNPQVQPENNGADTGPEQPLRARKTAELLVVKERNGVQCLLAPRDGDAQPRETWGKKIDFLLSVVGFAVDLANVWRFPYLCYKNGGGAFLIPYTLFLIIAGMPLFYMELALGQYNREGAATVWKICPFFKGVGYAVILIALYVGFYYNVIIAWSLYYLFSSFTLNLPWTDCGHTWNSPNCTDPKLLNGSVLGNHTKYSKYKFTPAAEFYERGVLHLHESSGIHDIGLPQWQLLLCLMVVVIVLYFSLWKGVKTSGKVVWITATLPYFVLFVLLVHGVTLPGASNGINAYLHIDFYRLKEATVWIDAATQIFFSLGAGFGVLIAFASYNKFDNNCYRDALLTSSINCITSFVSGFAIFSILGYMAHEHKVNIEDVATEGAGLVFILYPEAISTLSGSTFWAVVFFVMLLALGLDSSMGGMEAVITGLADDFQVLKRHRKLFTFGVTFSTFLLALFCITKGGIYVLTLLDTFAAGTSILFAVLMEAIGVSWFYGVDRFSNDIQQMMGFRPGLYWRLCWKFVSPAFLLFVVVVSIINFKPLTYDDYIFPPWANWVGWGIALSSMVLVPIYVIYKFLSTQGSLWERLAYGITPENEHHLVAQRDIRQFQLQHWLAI
# Procedure, shortened: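 Homogenate of HEK293 cells stably expressing hNET, in 50 mM Tris-HCl pH 7.4, 120 mM NaCl, 5 mM KCl. Incubated with 0.5 nM [3H]nisoxetine (KD 6.77 nM) and 6-12 test concentrations at 21 °C for 60 min. Nonspecific binding with 100 µM protriptyline. IC50 from triplicates per experiment; Ki calculated.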
# [6] = target: T2, 5-hydroxytryptamine receptor 1A (Rattus norvegicus, UniProt P19327); test: Displacement of [3H]8-OH-DPAT from 5HT1A receptor in rat cortical membrane; format: cell membranes
# T2 sequence (P19327 whole entry): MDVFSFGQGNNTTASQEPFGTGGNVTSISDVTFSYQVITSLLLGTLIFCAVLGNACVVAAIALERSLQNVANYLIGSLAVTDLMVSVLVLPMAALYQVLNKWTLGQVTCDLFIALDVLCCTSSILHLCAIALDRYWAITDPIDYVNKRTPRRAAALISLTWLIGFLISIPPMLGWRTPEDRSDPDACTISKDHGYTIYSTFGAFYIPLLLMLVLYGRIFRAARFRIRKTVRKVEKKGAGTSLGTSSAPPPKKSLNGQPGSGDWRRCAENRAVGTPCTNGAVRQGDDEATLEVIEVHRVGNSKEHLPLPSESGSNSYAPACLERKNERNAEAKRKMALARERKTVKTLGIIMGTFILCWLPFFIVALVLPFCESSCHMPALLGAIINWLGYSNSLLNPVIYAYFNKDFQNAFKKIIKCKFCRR
# Procedure, shortened: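 Rat cortical membrane homogenate diluted in 50 mM Tris-HCl pH 7.4, 4 mM CaCl2, 0.1% ascorbic acid. Incubated with 0.3 nM [3H]-8-OH-DPAT and 6-12 test concentrations at 21 °C for 60 min. Nonspecific binding defined with 10 µM serotonin hydrochloride. IC50 from triplicates per experiment, at least three independent experiments; Ki calculated.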
# [7] = Partition coefficient, log D at pH 7.2 to 7.4 by HPLC Supelcosil; format: physicochemical; conditions: octanol/water
# Procedure, shortened: (§1)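 HPLC log D on Multisorb RP18-7 or Supelcosil ABZ+ Plus columns. Gradient from 5% MeCN + 20 mM ammonium acetate to 80% MeCN + 20 mM ammonium acetate over 55 min at 1 ml/min. n ≥ 3 per standard or sample.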
# [8] = Stability in aqueous sodium hydroxide at 80 degC after 30 mins; format: physicochemical; conditions: buffer, 0.5 h
# Procedure, shortened: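 18F tracer held in 0.1 or 1.3 M aqueous NaOH at 80 °C. Analysed by radio-HPLC and TLC.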
# Cortex = test: Stability in rat cortex at pH 7.2 to 7.4 after 120 mins; format: ADME, tissue-based; conditions: buffer, pH 7.2, 2 h
# Procedure, shortened: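 18F tracer incubated at 37 °C in rat cortex homogenate in Tris-HCl, pH 7.2–7.4, for up to 120 min. Sampled every 30 min and analysed by radio-HPLC and TLC.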
# [9] = Partition coefficient, log D at pH 7.2 to 7.4 by HPLC Multisorb; format: physicochemical; conditions: octanol/water
# Procedure, shortened: as §1
# [10] = Partition coefficient, log D in phosphate buffer at pH 7.2 to 7.4 by extractive method; format: physicochemical; conditions: octanol/water
# Procedure, shortened: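 Batch n-octanol–buffer extraction of the 18F-labelled tracer. Buffers were 50 mM Sørensen phosphate pH 7.2, Dulbecco's PBS pH 7.2, and 30 mM Tris-HCl pH 7.4. n = 3 per buffer system.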
# [11] = Protein binding in rat plasma by acetonitrile precipitation; format: ADME, cell-free; conditions: read-out: PB (converted)
# Procedure, shortened: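 18F tracer incubated in freshly isolated rat plasma (protein 95 mg/ml) for 30 min at 37 °C. Protein precipitated with MeCN and extracted twice. Centrifuged at 2000g for 30 min at room temperature; n = 3.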
SMILES,Ki [1] [nM],Ki [2] [nM],fold change (FC) [3],Ki [4] [nM],Ki [5] [nM],Ki [6] [nM],chromatographic logD [7],Stability [8],Stability (Cortex),logD [9],logD [10],fraction unbound [11]
N#Cc1ccc2[nH]cc([C@H]3CC[C@H](N4CCc5cc(OCCC[18F])ccc5C4)CC3)c2c1,–,–,–,–,–,–,2.49,Stable,Stable,3.27,2.36,–
N#Cc1ccc2[nH]cc([C@H]3CC[C@@H](N4CCc5cc(OCCCF)ccc5C4)CC3)c2c1,914,6.16,140,366,772,5670,–,–,–,–,–,–
COc1ccc2c(c1)CCN([C@H]1CC[C@H](c3c[nH]c4ccc(C#N)cc43)CC1)C2,518,73.7,7,462,96.7,267,–,–,–,–,–,–
N#Cc1ccc2[nH]cc([C@H]3CC[C@@H](N4CCc5cc(OCCC[18F])ccc5C4)CC3)c2c1,–,–,–,–,–,–,2.54,Stable,Stable,3.27,2.47,0.973
N#Cc1ccc2[nH]cc([C@H]3CC[C@H](N4CCc5cc(OCCCF)ccc5C4)CC3)c2c1,2310,327,7.1,343,102,2860,–,–,–,–,–,–

# Now from value to molecule:
Ki [1] [nM],Ki [2] [nM],fold change (FC) [3],Ki [4] [nM],Ki [5] [nM],Ki [6] [nM],chromatographic logD [7],Stability [8],Stability (Cortex),logD [9],logD [10],fraction unbound [11],SMILES
286,90.7,3.2,309,184,2530,–,–,–,–,–,–,N#Cc1ccc2[nH]cc([C@H]3CC[C@H](N4CCc5ccccc5C4)CC3)c2c1
2.03,0.73,–,–,–,–,–,–,–,–,–,–,Cc1ccc(Sc2ccccc2CN(C)C)c(N)c1
165,4.1,40.2,370,1020,13100,–,–,–,–,–,–,COc1ccc2c(c1)CCN([C@H]1CC[C@@H](c3c[nH]c4ccc(C#N)cc43)CC1)C2
189,4.51,41.9,424,1430,> 1000,–,–,–,–,–,–,N#Cc1ccc2[nH]cc([C@H]3CC[C@@H](N4CCc5ccccc5C4)CC3)c2c1
